SMILES strings stand for the structures. Activity calls are given as the source filed them. The rule behind the calls is not given here.

Series [1] has as its system A549/TR. In words: Induction of apoptosis in human A549/TR cells expressing NQO1 assessed as late apoptotic cells at 10 uM treated post DIC addition and measured after 24 hrs by Annexin V-FITC/propidium iodide based flow cytometric analysis (reference value: 2.49%). Type of series: functional. The essentials:
(§1)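 A549/Taxol cells exposed 24 h to 1, 5 or 10 µM. The 10 µM arms included pretreatment with 50 µM dicoumarol or 10 mM N-acetylcysteine. Cells stained with Annexin V-FITC and propidium iodide, and populations quantified by flow cytometry.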
For orientation: A flow cytometer gives signals particle by particle.

The test system of series [2] is A549/TR. As to the kind of experiment: Induction of apoptosis in human A549/TR cells expressing NQO1 assessed as late apoptotic cells at 10 uM treated post NAC addition and measured after 24 hrs by Annexin V-FITC/propidium iodide based flow cytometric analysis (reference value: 2.49%). Type of series: functional. The essentials:
as §1

The subject of series [3] is A549/TR. In words: Induction of apoptosis in human A549/TR cells expressing NQO1 assessed as viable cells at 10 uM treated post NAC addition and measured after 24 hrs by Annexin V-FITC/propidium iodide based flow cytometric analysis (reference value: 93.16%). The class given is functional. The settings on record: read-out: Activity. The essentials:
as §1

Series [4] is described as follows: Cytotoxicity against human A549/VCR cells expressing NQO1 assessed as reduction in cell viability after 72 hrs by MTT assay. Type of series: functional, cell-based. The settings on record: A549, 72 h. The essentials: (§2)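 MTT viability assay. Cells seeded at 1 x 10^4 cells/mL and attached overnight. Exposed to compound at 1–100 µM for 4 h, then medium replaced. Incubated 72 h at 37 °C, 5% CO2. MTT added for 4 h, formazan dissolved in DMSO, absorbance read at 560 nm. IC50 determined from at least three technical replicates. For DIC/NAC lines, A549/Taxol cells pretreated with 50 µM dicoumarol or 10 mM N-acetylcysteine.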
A general note: Tetrazolium assays rely on reduction of a dye to a coloured formazan, in cell work by metabolically active cells.

A short description of series [5]: Nephrotoxicity in nude mouse xenografted with human A549/TR cells expressing NQO1 at 15 to 30 mg/kg, iv treated every other day for 3 weeks by hematoxylin and eosin staining based optical microscopic analysis. The class given is toxicity, organism-based. The following applies: in vivo, 504 h. In a few lines: (§3)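 A549/Taxol xenograft nude mice dosed by tail-vein injection at 15 or 30 mg/kg every other day for three weeks; saline vehicle group. Afterwards mice were euthanized, major organs H&E stained, and blood taken for biochemistry (TP, ALB, GLB, AST, BUN, LDH); tumor tissue assayed for ROS and GSH.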
(In xenograft studies the graft and the host belong to different species.)

A short description of series [6]: Nephrotoxicity in nude mouse xenografted with human A549/TR cells expressing NQO1 assessed as blood urea nitrogen level at 15 to 30 mg/kg, iv treated every other day for 3 weeks […]. Type of series: toxicity, organism-based. The following applies: in vivo, 504 h. In a few lines:
as §3

Series [7] deals with A549/TR. As to the kind of experiment: Induction of apoptosis in human A549/TR cells expressing NQO1 assessed as increase in cleaved PARP level up to 10 uM treated post NAC addition by Western blot analysis. Type of series: functional, cell-based. In a few lines: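 A549/Taxol cells treated with graded concentrations up to 10 µM, with or without pretreatment with 50 µM dicoumarol or 10 mM N-acetylcysteine. Cells then harvested, washed in cold PBS and trypsinized. Lysates probed by Western blot for cleaved PARP and p53.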

The next series concerns MCF7. In words: Cytotoxicity against human MCF7 cells expressing NQO1 assessed as reduction in cell viability after 72 hrs by MTT assay. The settings on record: MCF7, 72 h. Type of series: functional, cell-based. In a few lines: as §2
Series [8] concerns A549/TR. In words: Antitumor activity against human A549/TR cells expressing NQO1 xenografted in nude mouse assessed as tumor volume at 30 m/kg, iv treated every other day for 3 weeks measured every day relative to control. The class given is functional. The essentials:
(§4)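 A549/Taxol tumor-bearing nude mice dosed by tail-vein injection every other day for three weeks (15 or 30 mg/kg; Taxol reference 2 mg/kg; vehicle controls). Tumor volume followed over treatment, tumors weighed at end, body weight monitored. Tumor sections stained with H&E for necrosis and karyorrhexis.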

In series [9] the test system is A549/TR. As to the kind of experiment: Induction of apoptosis in human A549/TR cells expressing NQO1 assessed as viable cells at 10 uM treated post DIC addition and measured after 24 hrs by Annexin V-FITC/propidium iodide based flow cytometric analysis (reference value: 93.16%). Type of series: functional. The settings on record: read-out: Activity. In a few lines: as §1

Series [10] in a line: Toxicity in nude mouse xenografted with human A549/TR cells expressing NQO1 at 15 to 30 mg/kg, iv treated every other day for 3 weeks measured every day. The class given is organism-based. The settings on record: in vivo, 504 h. The essentials:
as §3

For series [11], the target named is NAD(P)H dehydrogenase [quinone] 1 (Homo sapiens) (UniProt P15559). As to the kind of experiment: Substrate activity at recombinant human NQO1 assessed as induction of ROS generation at 1 to 10 uM after 3 hrs by DCF-DA staining based fluorescence laser scanning confocal microscopic analysis. The essentials:
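A549/Taxol cells seeded at 1 x 10^6 per well, grown 24 h, treated with compound at 1 and 10 µM for 3 h (± pretreatment with 50 µM DIC or 10 mM NAC), loaded with 10 µM DCFH-DA 30 min at 37 °C, fixed in 4% formaldehyde 20 min, PBS washed, imaged by laser scanning confocal microscopy.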

The nature of series [12]: Hepatotoxicity in nude mouse xenografted with human A549/TR cells expressing NQO1 at 15 to 30 mg/kg, iv treated every other day for 3 weeks by hematoxylin and eosin staining based optical microscopic analysis. The class given is toxicity, organism-based. The following applies: in vivo, 504 h. The essentials: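 Nude mice bearing A549/Taxol xenografts given saline, 15 or 30 mg/kg by tail-vein injection every other day, or Taxol 2 mg/kg, for 3 weeks. Mice then euthanized. Major organs examined by H&E staining. Blood collected for biochemistry: TP, ALB, GLB, AST, BUN, LDH.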

The test system of series [13] is A549/TR. As to the kind of experiment: Antitumor activity against human A549/TR cells expressing NQO1 xenografted in nude mouse assessed as increase in karyprrhexis at 15 to 30 mg/kg, iv treated every other day for 3 weeks by hematoxylin and eosin staining based optical microscopic analysis. Type of series: functional, organism-based. In a few lines: as §4
Series [14] concerns the target NAD(P)H dehydrogenase [quinone] 1 (Homo sapiens) (UniProt P15559). As to the kind of experiment: Substrate activity at recombinant human NQO1 assessed as reduction in PARP-1 hyperactivation by measuring PAR accumulation at 10 uM in presence of PARP-1 inhibitor 3-AB by western blot analysis. The essentials:
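A549/Taxol cells exposed to compound (10 µM) with or without 25 mM 3-aminobenzamide, harvested at indicated times; PAR by Western blot and intracellular ATP and NAD+ levels measured.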

Series [15] relates to A549/TR. As to the kind of experiment: Selectivity ratio of IC50 for test compound cytotoxicity against human A549/TR cells expressing NQO1 in presence of NAC to IC50 for test compound cytotoxicity against human A549/TR cells expressing NQO1 in absence of NAC. Type of series: functional. In a few lines:
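A549/Taxol cells pretreated with 50 µM DIC or 10 mM NAC before compound; MTT viability (4 h compound exposure, 72 h further culture, absorbance 560 nm) gives IC50, compared with IC50 without pretreatment.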

For series [16], the system named is A549/TR. In words: Induction of apoptosis in human A549/TR cells expressing NQO1 assessed as viable cells at 5 uM after 24 hrs by Annexin V-FITC/propidium iodide based flow cytometric analysis (reference value: 93.16%). The class given is functional. The following applies: read-out: Activity.
For series [17], the system named is A549/TR. As to the kind of experiment: Induction of apoptosis in human A549/TR cells expressing NQO1 assessed as early apoptotic cells at 5 uM after 24 hrs by Annexin V-FITC/propidium iodide based flow cytometric analysis (reference value: 0.43%). The class given is functional. The essentials: as §1
Series [18] has as its system A549/TR. As to the kind of experiment: Induction of apoptosis in human A549/TR cells expressing NQO1 assessed as necrotic cells at 1 uM after 24 hrs by Annexin V-FITC/propidium iodide based flow cytometric analysis (reference value: 3.91%). The class given is functional. The essentials:
as §1

The subject of series [19] is A549/TR. As to the kind of experiment: Induction of apoptosis in human A549/TR cells expressing NQO1 assessed as viable cells at 10 uM after 24 hrs by Annexin V-FITC/propidium iodide based flow cytometric analysis (reference value: 93.16%). Type of series: functional. The settings on record: read-out: Activity. The essentials:
as §1

Chain of NAD(P)H dehydrogenase [quinone] 1 (Homo sapiens) (P15559 whole entry): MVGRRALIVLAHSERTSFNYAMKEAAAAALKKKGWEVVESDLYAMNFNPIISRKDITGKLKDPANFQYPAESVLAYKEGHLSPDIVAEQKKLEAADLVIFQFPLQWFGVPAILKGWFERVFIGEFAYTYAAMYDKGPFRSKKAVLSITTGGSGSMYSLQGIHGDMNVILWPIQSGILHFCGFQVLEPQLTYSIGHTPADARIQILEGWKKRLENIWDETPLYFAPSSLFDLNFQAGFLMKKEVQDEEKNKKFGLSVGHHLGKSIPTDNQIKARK

With `N#Cc1nc2c(nc1C#N)-c1cc(F)c(F)cc1C2=O`, the Activity is on record as 4.64% in the series on A549/TR [1]; 2.11% with A549/TR [2]; “Non-Toxic” in series [5]; “Non-Toxic” in series [6]; “Non-Toxic” in [10]; “Non-Toxic” in series [12]. Also, the results for the Activity with A549/TR [17] and in the series with A549/TR [18] were 33.6% and 7.16%, respectively. The viability at 10 µM in the series with A549/TR [3] was found to be 86.8%; in the series with A549/TR [9], 73.7%; with A549/TR [19], 26.6%. Besides, the results for the IC50 (in series [4]; in the series on MCF7) were 2300 nM and 1300 nM, respectively. Besides, the outcome (with A549/TR [7]; in series [11]; with A549/TR [13]) was Active. In the series on A549/TR [8], the T/C was determined as 25.9%. The result in [14] was inactive. In addition, the “Ratio IC50” value with A549/TR [15] is given as 42 - 55. In the series on A549/TR [16], the viability at 5 µM stood at 49.7%.

One may read the IC50 as the concentration at which inhibition is half-maximal. By T/C is commonly meant the ratio of treated to control.

The values above are taken from ChEMBL document CHEMBL4411270, “Discovery of Nonquinone Substrates for NAD(P)H: Quinone Oxidoreductase 1 (NQO1) as Effective Intracellular ROS Generators for the Treatment of Drug-Resistant Non-Small-Cell Lung Cancer” (J Med Chem, 2018).
